# Test results as given in ChEMBL document CHEMBL4513216, “Probing the Open Global Health Chemical Diversity Library for Multistage-Active Starting Points for Next-Generation Antimalarials” (ACS Infect Dis, 2020).
# Assay: Toxicity liver stage against HepG2, at 10uM
# Assay type: cell-based
# Set-up: test concentration 10 uM, cell line HepG2-A16-CD81EGFP
# Details: human, HepG2-A16-CD81EGFP cells; read-out: INHIBITION
# Summary of the method: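 Uninfected HepG2-A16-CD81EGFP cells, 3 × 10^3 per well, 1536-well, plated on prespotted compound at 10 μM final, parasite-free screening media added to match infected plates; puromycin 10 μM positive, DMSO 0.5% negative; run in parallel with 48 h PbLuc assay at 37 °C, 5% CO2; viability by CellTiter-Glo luminescence, normalized to controls.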
row,Structure (SMILES),cytotoxicity at 10 µM [%]
1,CCOC(=O)c1sc(NC(=O)C(C)C)c(C#N)c1C,-15.9
2,Cc1nc(CCNC(=O)NCc2ccc(N(C)C)nc2)cs1,-11.3
3,CCN(CC)CC[C@H]1CN(C(=O)c2ccc(F)cc2)CC[C@H]1CC(=O)O,3.1
4,NC(=O)C1CCN(C(=O)Cc2cnc(-c3c(Cl)cccc3Cl)s2)CC1,-2.23
5,Cc1nnc(SC2CCc3ccccc3NC2=O)n1C (configuration not stated),-1.31
6,O=C(NCCc1ccccc1)NCCN1CCC(c2cccs2)CC1,-4.16
7,CS(=O)(=O)N1CCN(c2cc(-n3cccc3)ncn2)CC1,4.65
8,CC(C)(CO)CNC(=O)c1ccnn1-c1ccc2ccccn12,15.8
9,COc1cccc(CN2CCC3(CCN(c4ncc(C)cn4)C3)C2=O)c1 (configuration not stated),-0.265
10,Cc1ccc(C(=O)N2CC[C@@H]3[C@H]2CCC(=O)N3CC2CC2)o1,-0.419
11,CC(C)CN1C(=O)C2(CCN(Cc3ccc(F)cc3)C2)c2ccccc21 (configuration not stated),13
12,Cn1ccc(C(=O)NC2CCC23CCN(Cc2nccs2)CC3)c1 (configuration not stated),-136
13,Cc1noc2nc3c(c(C(=O)/N=c4\[nH]nc(C(C)C)s4)c12)CCC3,-6.53
14,COc1cccc(-c2cc(C(=O)N3N=C(C)CC3(O)C(F)(F)F)[nH]n2)c1 (configuration not stated),5.97
15,CCn1cc(S(=O)(=O)N2CCN(C(=O)c3cc(Br)cs3)CC2)c(C)n1,2.73
16,CC(C(=O)O)n1nc(C(F)(F)F)c(Br)c1C1CC1 (configuration not stated),10.3
17,O=C(NCCCn1cccn1)c1nnc2ccccc2n1,0.14
18,CCN(CC)c1nc(C)cc(C(=O)Nc2cnn(CC)c2)n1,-16.4
19,CCOCC(=O)N1CCC(C)(c2nccs2)CC1,7.64
20,O=C(Cc1cccs1)N1CCC(O)(CN2CCc3ccccc3C2)C1 (configuration not stated),-1.47
21,CN(C(=O)C1CCOCC1)[C@@H]1CCC[C@@H](N2CCOCC2)[C@@H]1O,2.19
22,Cc1cnc(C2CCCN(C(=O)c3c[nH]c(=O)[nH]c3=O)C2)s1 (configuration not stated),-1.58
23,CC(=O)N1CCOC(c2cc(N3CC(O)C3)nc(C)n2)C1 (configuration not stated),3.16

row,Structure (SMILES),cytotoxicity at 10 µM [%]
1,COCCC(=O)N1CCC(c2noc3nc(C)cc(C(F)(F)F)c23)CC1,4.45
2,Nc1nc(C2CCN(C(=O)c3cncs3)CC2)cs1,-1.49
3,CCCN1Cc2ccccc2NC(=O)C12CCNC2 (configuration not stated),5.92
4,Cc1cc(C)n(-c2cccc(NC(=O)N3CCC[C@@H]3CO)c2)n1,13.9
5,CN1CCN(c2ccc(F)cc2NC(=O)NCCn2ccnc2)CC1,1.69
6,CC1CCN(S(=O)(=O)N2CCCN(CC3CCCO3)CC2)CC1 (configuration not stated),-5.15
7,CCN1CCCCC1C(=O)N1CCC(OCCOC)CC1 (configuration not stated),-6.81
8,NC(=O)CN1CCCN(C(=O)c2ccc(SC(F)F)cc2)CC1,-6.08
9,Cc1ccccc1CC(C)(C)NC(=O)COc1cccc(C(N)=O)c1,20.4
10,CN(Cc1cnn(C)c1)C(=O)CCS(=O)(=O)c1ccc2c(c1)OCCO2,-17
11,FC(F)Oc1ccc(CN2CCOC3(CCOCC3)C2)cc1Cl,-6.58
12,COCC1CCCN(CCCc2cccc(OC)c2)C1 (configuration not stated),2.41
13,CCOC(=O)c1cnn(C2CCN(C(=O)CCC(C)C)CC2)c1N,-0.12
14,CCc1sc(C(=O)NC2CC2)cc1C,14.5
15,O=C(NCCCn1nc2ccccn2c1=O)NCCC1CCC1,5.47
16,NC(=O)CCC1CCCN(c2ccc3c(Cl)ccnc3c2F)C1 (configuration not stated),29.6
17,CCc1nnc2n1CC(CNCC1CCCC1)CC2 (configuration not stated),-3.98
18,O=C(Nc1ccnc2ccnn12)c1ccc(N2CCC(O)CC2)cc1,53.4
19,CNC(=O)c1cccc(NC(=O)NC(C)c2cc(C)oc2C)c1C (configuration not stated),-9.26
20,CC(=O)N(CCC(=O)NC1(C#N)CCC1)Cc1ccccc1,12.6
21,CCc1cc(CNC(=O)Nc2cc(F)cc(N3CCCC3)c2)on1,4.79
22,CC(NCCCC#N)c1ccc(-c2cccnc2)cc1 (configuration not stated),11.3
23,COCCN(c1ccncc1)S(=O)(=O)c1cc(C)cc(F)c1,7.83

row,Structure (SMILES),cytotoxicity at 10 µM [%]
1,Cn1cc(NC(=O)Nc2cccc3cccnc23)ccc1=O,-9.22
2,CN1CCN(C(=O)c2occc2CN2C(=O)Cc3ccccc32)CC1,-1.89
3,CC(C)c1noc(C(C)S(=O)(=O)CC(=O)N2CCCC2)n1 (configuration not stated),4.23
4,CS(=O)(=O)Cc1ccc(C(=O)Nc2ccc3c(c2)C(=O)NC3)cc1,10.8
5,CC(C)c1noc(CCNC(=O)N2CCSC(C(C)C)C2)n1 (configuration not stated),-2.65
6,CN(C)Cc1nc(C2(NC(=O)Nc3cccc(F)c3)CCCC2)no1,2.32
7,CC(C)Sc1ccc(C(C)NC(=O)CNS(C)(=O)=O)cc1 (configuration not stated),3.92
8,CCc1cnc(CNC(=O)N2CCCC(C(=O)NC)C2)s1 (configuration not stated),19.8
9,CC(CCc1ccccc1)N1CCC(C(=O)Nc2cnccn2)CC1 (configuration not stated),13.2
10,CCS(=O)(=O)N(C)CCCNC(=O)c1cc(Cl)cc2cccnc12,15
11,CC(NC(=O)NCc1cccnc1N(C)C)c1cccs1 (configuration not stated),1.76
12,Cc1cccc(N(CC(=O)N2CCCCC2)Cc2nc(=O)[nH][nH]2)c1,-2.85
13,Cc1ccc(OCc2nnc(SCC3CCCN(C)C3)o2)cc1 (configuration not stated),-3.73
14,O=C(CN1CCSCC1c1ccccc1)N1CCCC1 (configuration not stated),7.34
15,CCOCc1ccccc1NC(=O)NC1CCN(CC(F)(F)F)C1 (configuration not stated),1.81
16,O=C(c1cc[nH]n1)N1CCCC1C1CCN(Cc2ccccc2)CC1 (configuration not stated),1.98
17,O=C(N1CCCC1)N1CCn2c(Cn3cccn3)cnc2C1,-69.1
18,Cc1nc(NCC2CC2)nc2c1COCC21CCNC1 (configuration not stated),-72.8
19,CN(CCCc1cnn(C)c1)C(=O)Nc1cccc2[nH]nnc12,-3.98
20,COc1cccc2c1OCC(Cc1cc(C(N)=O)ccn1)C2 (configuration not stated),5.83
21,OC1(CNCCSc2ccccn2)CCCNC1 (configuration not stated),-6.46
22,COCCN(C)CC(=O)N1C[C@@H](NC(C)=O)[C@H](c2ccc(OC)cc2)C1,1.45
23,NC(=O)c1csc(N2CCCC(c3nc4ccccc4[nH]3)C2)n1 (configuration not stated),8.5

row,Structure (SMILES),cytotoxicity at 10 µM [%]
1,CCc1oc(C(=O)NCCSc2ncn[nH]2)cc1CN1CCCC1,-5.25
2,Nc1cnc(-c2ccc(F)cc2Cl)cn1,-136
3,CN(CCCc1cnn(C)c1)C(=O)Nc1cccc2[nH]ncc12,-1.89
4,COCCN1CC(C(=O)N(CCN(C)C)Cc2ccc(C)s2)CC1=O (configuration not stated),1.98
5,COc1cccc(OCC2CCCN(C(=O)c3ncoc3C3CC3)C2)c1 (configuration not stated),3.79
6,COCCn1cnnc1Cn1ccnc1-c1ccoc1,-2.66
7,c1ccc2c(c1)CCN(c1ncnc3sc4c(c13)CCNC4)C2,5.66
8,Cc1cc(F)ccc1N1CCC(N2C[C@@H](CN(C)C)[C@@H](CO)C2)CC1,-12.1
9,CCn1ccnc1C1CCN(c2ncnc3ccsc23)CC1,5.31
10,Cc1cnccc1CN(C)C(=O)C(C)(C)NC(=O)c1cccs1,6.89
11,N#CCCSc1sc2c(O)cc(O)nc2c1C#N,-6.11
12,CC(C)c1cc(COCCCC(=O)O)no1,11.1
13,Cn1nc(C2CCCN(Cc3ccsc3)C2)c2nccnc21 (configuration not stated),-2.58
14,COc1ncc(CN2CC[C@@](C)(O)[C@H](Oc3cccc(F)c3)C2)cn1,1.68
15,O=C(NC1CCN(C2CC2)CC1)N1CCN(c2cnccn2)CC1,-6.97
16,Cc1noc(C)c1CCC(=O)N1CCCN(CC(N)=O)CC1,-12.4
17,O=C(CN1CCCC(Cn2cncn2)C1)NCCC1=CCCCC1 (configuration not stated),-3.33
18,COc1ccccc1OCCNC1CCCN(Cc2noc(C)n2)C1 (configuration not stated),-19.1
19,CCN(Cc1ccc2c(c1)OCO2)C(=O)Cn1cccnc1=O,-2.27
20,CCN(Cc1ccc2c(c1)OCCO2)C(=O)Cn1cccnc1=O,-5.1
21,CCc1nc(CN2CCCN(Cc3nnc(C4CC4)o3)CC2)no1,-9.26
22,O=C(c1ccc2c(c1)OCCO2)N1CCCC(n2ccnc2)C1 (configuration not stated),-16.3
23,CC(C)c1cc(NC(=O)c2ccc(C(=O)NC(C)(C)C)cc2)[nH]n1,-0.164

row,Structure (SMILES),cytotoxicity at 10 µM [%]
1,Cn1ccc(CN2CCC(c3ccccc3)CC2)cc1=O,-6.46
2,Cc1cc(C(=O)N2CCCCC2C)ccc1NCCCO (configuration not stated),-4.35
3,Cc1ccc(C)c(OCCN2CCC(N3CCNC3=O)CC2)c1,1.85
4,CCc1nc(CN2CCCN(C(=O)C(C)n3cncn3)CC2)cs1 (configuration not stated),-7.26
5,Cc1cc(C(=O)N2CCCC2Cn2nc(C)cc2C)on1 (configuration not stated),-8.21
6,COc1ccc(Cl)cc1CC(=O)N1CCN(CCO)CC1,-9.51
7,Cn1nccc1-c1ccc2nc(C3CCN(CC4CC4)CC3)nn2c1,5.85
8,O=C(c1ccccc1)N1CCO[C@@H]2CN(c3cnccn3)C[C@@H]2C1,0.442
9,Cc1cnc(N2Cc3nccn3CC(Cn3ncccc3=O)C2)nc1 (configuration not stated),7.54
10,CN(C)c1ncnc2c1CCN(CC1CCCC1)CC2,1.03
11,COCCN1CCO[C@@H]2CN(C(=O)COc3ccc(C)cc3)C[C@@H]2C1,-0.572
12,Cn1ccc(CN2CCC3(CC2)CC(Nc2ccccn2)CO3)n1 (configuration not stated),-1.19
13,Cc1ccc2c(n1)N(CCN(C)C)CCN(C(=O)c1cscn1)C2,-72.7
14,O=C(c1ccccc1)N1CCS(=O)(=O)[C@@H]2CCNCC[C@@H]21,-127
15,Cc1nc(CN2C(=O)COC3(CCN(Cc4ccsc4)CC3)C2C)cs1 (configuration not stated),-123
16,Cc1oncc1C(=O)NCc1cc(=O)n2c(n1)CN(CC(C)C)CCC2,-0.187
17,CN(C)C(=O)COCC1CN(S(C)(=O)=O)Cc2ncn(C)c21 (configuration not stated),4.39
18,O=S1(=O)NC(=CSCc2ccccc2)Nc2ccccc21,0.603
19,O[C@@H]1CC(CNCc2ccc(F)cc2)(COc2cccnc2)C[C@@H]1O (some centres not stated),-10.8
20,Cc1cc(C(=O)N2C[C@@H]3CC[C@H]2CN(C(=O)c2ccncc2)C3)cs1,-2.56
